Consider 2 molecules from ChEMBL document CHEMBL5126619, “An Unexpected Deuterium-Induced Metabolic Switch in Doxophylline” (ACS Med Chem Lett, 2022).

Active and inactive are the calls of the source. The calls are words filed in the database; no cut-off is given here.

Data set [1] can be described thus: Drug metabolism in mouse plasma assessed as dm-doxophylline formation measured upto 4 hrs. The format is ADME, cell-free. Put shortly: (§1)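 Plasma from mice dosed 20 mg/Kg i.v. or 80 mg/Kg by oral gavage, sampled sublingually under isoflurane pre-dose to 24 h (n=3), K3EDTA. Caffeine internal standard, trichloroacetic acid precipitation. Kinetex C18 UHPLC-MS, positive full-scan/PRM. Metabolites quantified against calibration curves.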

A short description of data set [2]: Drug metabolism in mouse plasma assessed as 7-theophylline acetic acid formation by measuring fold increase measured at 30 mins. The format is ADME, cell-free. Particulars: 0.5 h. Put shortly:
as §1

The nature of data set [3]: Drug metabolism in mouse plasma assessed as Theophylline formation measured upto 4 hrs. The format is ADME, cell-free. The gist of the method:
as §1

Data set [4] is described as follows: Drug metabolism in mouse plasma assessed as Etophylline formation measured upto 4 hrs. The format is ADME, cell-free. The gist of the method:
as §1

Data set [5] can be described thus: Drug metabolism in mouse plasma assessed as 7-((1,3-dioxol-2-yl)methyl)-1,3-dimethyl-1H-purine-2,6(3H,7H)-dione formation measured upto 6 hrs. The format is ADME, cell-free.
Data set [6] deals with Mus musculus. As to the kind of experiment: Antifibrotic activity against Pseudomonas aeruginosa-induced pulmonary fibrosis C57BL/6 mouse model assessed as reduction in accumulation of immune cells bronchoalveolar lavage at 80 mg/kg, os qd pretreated with compound for 1 hr followed by Pseudomonas aeruginosa instillation and measured after 7 days by trypan blue staining based hemocytometer analysis. The format is functional, organism-based. Conditions: time 7.0 day. The gist of the method: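 Day 7 after trans-tracheal Pseudomonas bead instillation, with oral 80 mg/kg daily dosing. Trachea cannulated, lungs washed once with 0.5 mL Dulbecco's PBS. Fluid spun, then total pelleted cells counted with trypan blue on a hemocytometer.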

Data set [7] concerns Mus musculus. In words: Antifibrotic activity against Pseudomonas aeruginosa-induced pulmonary fibrosis C57BL/6 mouse model assessed as reduction in MPO level at 80 mg/kg, os qd […] and measured after 7 days by spectrophotometric analysis. The format is functional, organism-based. Conditions: time 7.0 day, tested as the 2H-labelled form. The gist of the method:
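Pseudomonas bead model, 80 mg/kg oral daily for 7 days from 1 h post-instillation. Lungs homogenized in 0.5% HTAB/10 mM potassium phosphate pH 7 and spun 20,000×g, 30 min, 4 °C. Supernatant reacted with 0.1 mM H2O2 and 1.6 mM tetramethylbenzidine, A650 read. Unit = 1 µmol H2O2 degraded/min at 37 °C; per g wet tissue.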

Data set [8] concerns Mus musculus. In words: Antifibrotic activity against BLM-induced lung injury C57BL/6 mouse model assessed as reduction in collagen thickness at 80 mg/kg, po qd pretreated with compound for 1 hr followed by BLM treatment and measured on day 21 by picrosirius red staining method. The format is functional, organism-based. Conditions: time 21.0 day. Put shortly: (§2)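 BLM model: pharyngeal aspiration 0.02U/50µl; oral daily dosing in saline from 1 h pre-BLM; day 21 sacrifice. Lungs fixed 48 h in 10% buffered formalin at room temperature, paraffin-embedded, 4 µm sections. Stains: H&E for infiltrate, Masson's trichrome or Picrosirius Red for stromal fibres.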

The subject of data set [9] is Mus musculus. As to the kind of experiment: Antifibrotic activity against BLM-induced lung injury C57BL/6 mouse model assessed as reduction in collagen thickness at 80 mg/kg, po qd pretreated with compound for 1 hr followed by BLM treatment and measured on day 21 by Masson trichrome staining based analysis. Particulars: time 21.0 day. The format is functional, organism-based. Put shortly:
as §2

Data set [10] concerns Mus musculus. As to the kind of experiment: Antifibrotic activity against Pseudomonas aeruginosa-induced pulmonary fibrosis C57BL/6 mouse model assessed as effect on nitrotyrosine expression at 80 mg/kg, os qd […] and measured after 7 days by immunohistochemistry analysis. The format is functional, organism-based. Conditions: time 7.0 day, tested as the 2H-labelled form. Put shortly: (§3)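 Mucoid P. aeruginosa NH57388A in agar beads, ~1×10^6 CFU per mouse, given trans-tracheally under isoflurane. Compound 80 mg/kg orally daily from 1 h post-instillation for 7 days, n=10. Lung sections 8 µm from formaldehyde-fixed paraffin blocks. Anti-nitrotyrosine or anti-PAR 1:500 overnight, avidin-biotin peroxidase detection. Densitometry of positive pixels; mean ± S.E.M.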

Data set [11] relates to Mus musculus. In words: Inhibition of Pseudomonas aeruginosa-induced apoptosis in C57BL/6 mouse at 80 mg/kg, os qd pretreated with compound for 1 hr followed by Pseudomonas aeruginosa instillation and measured after 7 days by TUNEL assay. The format is functional, organism-based. Conditions: time 7.0 day, tested as the 2H-labelled form. Put shortly:
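Lung sections from the day-7 Pseudomonas model (oral 80 mg/kg daily) treated with 15 µg/ml proteinase K for 15 min at RT, then 3% H2O2 for 5 min. TdT with biotinylated dUTP applied, 37 °C 90 min. HRP-conjugated antibody 30 min, then DAB. TUNEL-positive cells quantified.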

Data set [12] relates to Mus musculus. As to the kind of experiment: Antifibrotic activity against BLM-induced lung injury C57BL/6 mouse model assessed as reduction in accumulation of immune cells bronchoalveolar lavage at 80 mg/kg, po qd pretreated with compound for 1 hr followed by BLM treatment and measured on day 21 by trypan blue staining based hemocytometer analysis. The format is functional, organism-based. The gist of the method: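 BLM model with aspiration, oral daily dosing in saline from 1 h pre-challenge, and day-21 endpoint. Lavage via tracheal cannula with 1 mL aliquots of ice-cold Ca/Mg-free phosphate medium, pH 7.4. Cells pelleted at 500×g, 5 min, 4 °C, then washed and resuspended. Counted by trypan blue exclusion on a hemocytometer.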

Data set [13] deals with Mus musculus. As to the kind of experiment: Antifibrotic activity against BLM-induced lung injury C57BL/6 mouse model assessed as decrease in inflammatory interstitial infiltrate at 80 mg/kg, po qd pretreated with compound for 1 hr followed by BLM treatment and measured on day 21 by H and E staining based histological analysis. Particulars: time 21.0 day. The format is functional, organism-based. Put shortly:
as §2

The test system of data set [14] is Mus musculus. As to the kind of experiment: Antifibrotic activity against Pseudomonas aeruginosa-induced pulmonary fibrosis C57BL/6 mouse model assessed as effect on poly(ADP-ribose) polymerase level at 80 mg/kg, os qd […] and measured after 7 days by immunohistochemistry analysis. Conditions: time 7.0 day, tested as the 2H-labelled form. The format is functional, organism-based. Put shortly:
as §3

For data set [15], the system named is Mus musculus. As to the kind of experiment: Antifibrotic activity against BLM-induced lung injury C57BL/6 mouse model assessed as reduction in lung wet/dry ratio by measuring liquid accumulation at 80 mg/kg, po qd pretreated with compound for 1 hr followed by BLM treatment and measured on day 21. The format is functional, organism-based. Particulars: time 21.0 day. Put shortly:
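At day 21 after BLM aspiration (compound given orally daily from 1 h pre-BLM), lungs harvested free of extraneous tissue and weighed wet. Dried 72 h at 100°C and reweighed. Water content = wet minus dry weight.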

The subject of data set [16] is Mus musculus. As to the kind of experiment: Antifibrotic activity against Pseudomonas aeruginosa-induced pulmonary fibrosis C57BL/6 mouse model assessed as effect on collagen deposition at 80 mg/kg, os qd pretreated with compound for 1 hr followed by Pseudomonas aeruginosa instillation and measured after 7 days by Masson trichrome staining based analysis. The format is functional, organism-based. Conditions: time 7.0 day, tested as the 2H-labelled form.

In data set [17] the test system is Mus musculus. As to the kind of experiment: Antifibrotic activity against Pseudomonas aeruginosa-induced pulmonary fibrosis C57BL/6 mouse model assessed as decrease in lung inflammation at 80 mg/kg, os qd pretreated with compound for 1 hr followed by Pseudomonas aeruginosa instillation and measured after 7 days by immunohistochemistry analysis. The format is functional, organism-based. Conditions: time 7.0 day.

The test system of data set [18] is Mus musculus. As to the kind of experiment: Antifibrotic activity against BLM-induced lung injury C57BL/6 mouse model assessed as decrease in MPO level at 80 mg/kg, po qd pretreated with compound for 1 hr followed by BLM treatment and measured on day 21 by colorimetric assay. The format is functional, organism-based. Conditions: time 21.0 day. Put shortly:
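BLM 0.02U/50µl given by pharyngeal aspiration under isoflurane. Compound in 0.9% NaCl, or saline vehicle, by gavage 1 h before BLM, then daily. Mice killed day 21. Lung MPO measured with a colorimetric kit per the manufacturer. Unit = enzyme degrading 1 μM peroxide/min at 37°C, expressed as U/mg wet tissue.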

For data set [19], the system named is Mus musculus. As to the kind of experiment: Antifibrotic activity against Pseudomonas aeruginosa-induced pulmonary fibrosis C57BL/6 mouse model assessed as reduction in inflammatory interstitial infiltrate at 80 mg/kg, os qd pretreated with compound for 1 hr followed by Pseudomonas aeruginosa instillation and measured after 7 days by H and E staining based histological analysis. The format is functional, organism-based. Conditions: time 7.0 day. Put shortly:
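Pseudomonas bead lung model, day 7, with oral 80 mg/kg daily treatment. Biopsies fixed in 10% formaldehyde in PBS at room temperature and stained with H&E. Five random fields per sample at ×100 scored for severity by a blinded observer.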

In the case of `[2H]C1([2H])OC(Cn2cnc3c2c(=O)n(C)c(=O)n3C)OC1([2H])[2H]`, the Drug metabolism result in data set [1] is “Metabolite_Detected”; in data set [3], “Metabolite_Detected”; in data set [4] it was “Metabolite_Notdetected”; in data set [5], “Metabolite_Notdetected”. For the same molecule, in data set [2], the “fold change (FC)” value is given as 3.

With `Cn1c(=O)c2c(ncn2CC2OCCO2)n(C)c1=O`, the result in [6], in data set [6] (tested as the 2H-labelled form), in data set [7], in [8], in data set [8] (tested as the 2H-labelled form) and in data set [9] was Active. Further, the result in [9] (tested as the 2H-labelled form), in data set [10], in [12], in data set [12] (tested as the 2H-labelled form), in [13] and in data set [13] (tested as the 2H-labelled form) was Active. Further, the outcome in [14], in data set [15], in [15] (tested as the 2H-labelled form), in data set [16], in data set [17] and in data set [17] (tested as the 2H-labelled form) was Active. Moreover, the outcome in [18], in [18] (tested as the 2H-labelled form), in [19] and in data set [19] (tested as the 2H-labelled form) was Active. Besides, the inhibition entry in [11] was “Active”.
